# Compound activity: PubChem, Broad Institute
# Pf Dd2 growth: P. falciparum Dd2 growth inhibitors, primary screen, SYBR Green fluorescence, single dose replicates. 72 h; hits give low values. activity change, % at 10 µM. 94,000 compounds, 2.3% hits. AID 1159554, 2015; in the data active = activity change below about -80%; inconclusive = no clear call, values can overlap the other calls
# IDH1 R132H inh: inhibitors of IDH1 R132H reductase, primary screen, biochemical, plate reader, single point | diaphorase/resazurin fluorescence, 60 min | inhibition, % at 10 µM | AID 624101, 2012 | 70,000 compounds, 0.18% hits; in the data active = inhibition above about 34%; inconclusive = no clear call, values can overlap the other calls; inactive = below about 11%
# T cruzi growth-1: T. cruzi intracellular proliferation inhibitors, primary screen, cell-based, beta-gal Tulahuen parasites, NIH3T3 host, luminescence | T. cruzi beta-gal in NIH3T3, GalScreen luminescence, 90 h | inhibition, % at 8.34 µM | 77,000 compounds, 5.9% hits;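 active = mean inhibition above about 93%, with at least 55% of replicates each passing it, limit read from the data, passing the limit was not always enough; inconclusive = only one of those two conditions holds; inactive = neither condition holds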
# GASC1 inh: inhibitors of GASC-1 (KDM4C) histone demethylase, primary screen, biochemical, single concentration HTS; GST-KDM4C 2-372, H3K9me3 peptide, LANCE TR-FRET; inhibition, % at 12.5 µM; 96,000 compounds, 0.15% hits; AID 720574, 2013;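 active = mean replicate inhibition above about 25%, with at least 55% of replicates also reaching it, limit read from the data, passing the limit was not always enough; inconclusive = only one of those two conditions met; inactive = neither condition met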
# Target sequence (Q9H3R0 2-372 limits assumed): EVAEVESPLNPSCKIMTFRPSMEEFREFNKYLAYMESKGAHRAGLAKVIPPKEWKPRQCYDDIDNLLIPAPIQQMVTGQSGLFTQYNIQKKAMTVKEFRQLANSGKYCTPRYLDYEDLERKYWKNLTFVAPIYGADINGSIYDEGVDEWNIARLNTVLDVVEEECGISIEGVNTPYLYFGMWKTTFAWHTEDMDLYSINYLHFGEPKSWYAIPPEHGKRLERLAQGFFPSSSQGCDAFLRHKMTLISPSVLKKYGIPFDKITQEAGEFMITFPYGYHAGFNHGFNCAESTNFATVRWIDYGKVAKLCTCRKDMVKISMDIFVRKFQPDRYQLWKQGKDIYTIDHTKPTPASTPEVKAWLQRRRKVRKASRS
#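 Material: GST-tagged GASC-1 (JMJD2C) catalytic fragment, aa 2-372. Input: enzyme final amount 10 nM. Medium: HEPES buffer, pH 7.5, plus ascorbate. Reagent: H3K9me3 peptide substrate, Fe(II), 2-oxoglutarate. Doses: single dose. Times: reaction 30 min RT, detection step 1 h RT. Measured by: LANCE TR-FRET. Evaluation: Fall in 671/618 emission ratio as inhibition.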
# T cruzi growth-2: T. cruzi intracellular proliferation inhibitors, confirmation, cell-based, NIH3T3 host, beta-gal parasite, luminescence, cherry-pick; shares compounds with T cruzi growth-1; T. cruzi beta-gal in NIH3T3, GalScreen luminescence, 90 h; inhibition, % at 8.35 µM; 5,600 compounds, 72% hits;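 active = mean replicate inhibition above about 95% and at least 55% of replicates individually reaching it, limit read from the data; inconclusive = only one of the two criteria is met; inactive = neither criterion is met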
# T cruzi growth-3: inhibitors of intracellular T. cruzi replication, confirmation, NIH3T3 host cells, beta-gal parasites, cherry-pick, set 2 | inhibition, % at 2.09 µM | shares compounds with T cruzi growth-1 | 5,600 compounds, 21% hits | T. cruzi beta-gal in NIH3T3, GalScreen luminescence, 90 h;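 active = mean inhibition above about 95%, with at least 55% of replicates also reaching it, limit read from the data; inconclusive = meets just one of the two conditions; inactive = meets neither condition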
# 3T3 cytotox: cytotoxicity in mouse NIH/3T3 fibroblasts, confirmation, cytotoxicity control for T. cruzi proliferation inhibitor project, cell-based, cherry-pick, single point. shares compounds with T cruzi growth-1. NIH/3T3 viability, CellTiter-Glo ATP luminescence, 90 h. cytotoxicity (signal decrease), % at 8.35 µM. 5,600 compounds, 14% hits;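 active = mean signal decrease across replicates above about 35% based on untreated-well scatter, with enough replicates individually passing, limit read from the data; inconclusive = no rule stated though some were filed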
# NIH3T3 tox 2: NIH/3T3 fibroblast cytotoxicity, confirmation, cytotoxicity control, cell-based, cherry-pick, single point, set 2. shares compounds with T cruzi growth-1. NIH/3T3 viability, CellTiter-Glo ATP luminescence, 90 h. inhibition, % at 24.9 µM. 5,600 compounds, 56% hits;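 active = mean loss of cell viability signal at or above a set limit, and enough replicates individually reaching it; inconclusive = meets only the mean limit or only the replicate share; inactive = meets neither condition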
# Numbers stand for hits; n = inactive; u = inconclusive; x = no result shown. Only some compounds are listed: those with a hit (about 5.8% of all), similar ones and a draw of the others.
SMILES,Pf Dd2 growth,IDH1 R132H inh,T cruzi growth-1,GASC1 inh,T cruzi growth-2,T cruzi growth-3,3T3 cytotox,NIH3T3 tox 2
COC(=O)C[C@@H]1CC[C@@H]2[C@H](COc3ccc(NS(=O)(=O)c4ccc(C)cc4)cc3C(=O)N2C)O1,n,x,107,n,100,n,n,n
C[C@H]1CN([C@@H](C)CO)C(=O)c2cccc(NC(=O)c3nc4ccccc4s3)c2O[C@H]1CN(C)Cc1ccc(Cl)c(Cl)c1,n,x,97,n,112,n,47,54
N#C[C@@H]1[C@@H](c2ccc(C#Cc3ccc(F)cc3)cc2)[C@H](CO)N1C(=O)C1CCC1,n,x,n,n,x,x,x,x
Cc1ccc(-c2cc(C(F)F)n3ncc(C(=O)NCCCN4CCOCC4)c3n2)cc1,x,n,x,x,x,x,x,x
COc1ccc2c3c([nH]c2c1)[C@H](CO)N(C(=O)c1cccc(F)c1)CC31CN(C(=O)CC2CC2)C1,n,x,x,n,x,x,x,x
COCC#Cc1ccc2c(c1)O[C@@H](CN(C)CC1CCCCC1)[C@@H](C)CN([C@@H](C)CO)S2(=O)=O,n,n,105.3,n,101.9,n,n,40.2
C[C@@H]1CN([C@@H](C)CO)C(=O)c2cc(NC(=O)Nc3ccc4c(c3)OCO4)ccc2O[C@@H]1CN(C)Cc1ccncc1,n,n,n,n,x,x,x,x
CCCC#Cc1ccc2c(c1)O[C@H](CN(C)C(=O)CC1CC1)[C@@H](C)CN([C@@H](C)CO)S2(=O)=O,n,n,111.0,n,103.6,n,n,47.7
Cc1ccc(S(=O)(=O)N(C)C[C@@H]2Oc3cc(C#CC4CCCC4)ccc3S(=O)(=O)N([C@H](C)CO)C[C@@H]2C)cc1,n,n,125,n,n,103,n,n
Cc1ccc(S(=O)(=O)Nc2ccc3c(c2)C(=O)N([C@H](C)CO)C[C@@H](C)[C@@H](CN(C)C(=O)Nc2cccc4ccccc24)OCCCC[C@@H](C)O3)cc1,-86,n,108,n,102,102,n,n
CN1C(C(=O)Nc2ccccn2)C(=O)c2ccccc2S1(=O)=O (stereo not given),x,n,x,x,x,x,x,x
C[C@H](CO)N1C[C@H](C)[C@@H](CN(C)Cc2ccc(Cl)c(Cl)c2)Oc2ccc(NS(=O)(=O)c3ccc(Cl)cc3)cc2CC1=O,n,n,n,n,x,x,x,x
Cc1noc(C)c1S(=O)(=O)Nc1ccc2c(c1)C(=O)N([C@@H](C)CO)C[C@H](C)[C@H](CN(C)C(=O)Nc1ccc(C(F)(F)F)cc1)OCCCC[C@H](C)O2,n,n,n,n,x,x,x,x
Cc1ccc(S(=O)(=O)Nc2ccc3c(c2)C(=O)N([C@@H](C)CO)C[C@@H](C)[C@@H](CN(C)C(=O)Nc2ccc(F)cc2)OCCCC[C@H](C)O3)cc1,n,n,n,n,x,x,x,x
COc1ccc(NC(=O)Nc2ccc3c(c2)[C@@H]2C[C@H](CC(=O)NCc4ccc5c(c4)OCO5)O[C@H](CO)[C@@H]2O3)cc1,n,n,102,n,n,n,n,n
C[C@@H]1CN([C@H](C)CO)C(=O)c2cc(NC(=O)Nc3ccc4c(c3)OCO4)ccc2O[C@@H](C)CCCCO[C@@H]1CN(C)C(=O)C1CCCCC1,n,n,n,n,x,x,x,x
Cc1ccccc1-c1ccc([C@@H]2[C@@H](CO)N3CCCCN(S(=O)(=O)c4cn(C)cn4)C[C@H]23)cc1,n,x,n,n,x,x,x,x
COCC(=O)Nc1ccc2c(c1)C(=O)N(C)[C@H]1CC[C@H](CC(=O)Nc3ccccc3OC)O[C@@H]1CO2,n,x,112,x,u,n,n,n
COc1ccc(S(=O)(=O)N(C)C[C@H]2OCCCC[C@H](C)Oc3ccc(NC(=O)Nc4ccc(F)cc4)cc3C(=O)N([C@H](C)CO)C[C@@H]2C)cc1,n,x,u,n,105.1,n,n,n
C/C=C/c1ccc2c(c1)O[C@@H](CN(C)Cc1ccc(C(=O)O)cc1)[C@H](C)CN([C@@H](C)CO)S2(=O)=O,n,n,x,n,x,x,x,x
CCn1c(SCC(=O)Nc2ccc(Cl)cc2Cl)nnc1-c1ccc(Cl)c(Cl)c1,x,n,x,x,x,x,x,x
O=C(C[C@@H]1C[C@H]2c3cc(NC(=O)CC4CC4)ccc3O[C@H]2[C@@H](CO)O1)NCc1cccnc1,n,n,n,n,x,x,x,x
COc1c(O)c(C(=O)/C=C\c2ccccc2)c(OC)c(OC)c1OC,x,n,x,x,x,x,x,x
O=C(COc1ccc(Br)cc1)Nc1cccc(-c2nc3cc(Cl)ccc3o2)c1,x,n,x,x,x,x,x,x
Cc1ccc(N(CC(=O)Nc2cc(Cl)ccc2C)S(C)(=O)=O)c(C)c1,x,n,x,x,x,x,x,x
SMILES,Pf Dd2 growth,IDH1 R132H inh,T cruzi growth-1,GASC1 inh,T cruzi growth-2,T cruzi growth-3,3T3 cytotox,NIH3T3 tox 2
CCC(Sc1nnc2c(n1)[nH]c1ccccc12)C(=O)Nc1cccc2ccccc12 (stereo not given),x,n,x,x,x,x,x,x
O=C(Nc1ccc(F)cc1)N1CCCCN2[C@@H](CO)[C@@H](c3ccc(C#Cc4ccccn4)cc3)[C@@H]2C1,n,x,110.2,n,103.2,97.0,n,35.5
C[C@@H]1CN([C@H](C)CO)C(=O)c2cccc(NC(=O)Nc3ccc(F)cc3)c2O[C@@H]1CN(C)Cc1ccc(-c2ccccc2)cc1,n,x,u,n,105.4,n,n,71.2
C[C@@H]1CCCCO[C@H](CN(C)Cc2ccc(C(F)(F)F)cc2)[C@@H](C)CN([C@@H](C)CO)C(=O)c2cc(NC(=O)Nc3ccc(C(F)(F)F)cc3)ccc2O1,n,x,n,n,x,x,x,x
Cc1ccccc1NC(=O)CN(c1ccc(Br)cc1)S(C)(=O)=O,x,n,x,x,x,x,x,x
C/C=C/c1ccc([C@H]2[C@@H](CO)N(c3nc(CC)cs3)[C@H]2C#N)cc1,n,x,100.8,n,n,n,n,25.6
COc1ccccc1C#Cc1ccc([C@H]2[C@H]3CN(C(=O)C4CC4)CCCCN3[C@H]2CO)cc1,n,x,101.3,x,100.3,n,n,48.3
C[C@@H]1CCCCO[C@@H](CN(C)Cc2ccc(Cl)c(Cl)c2)[C@@H](C)CN([C@H](C)CO)C(=O)c2cc(NC(=O)Nc3ccc4c(c3)OCO4)ccc2O1,n,n,104,n,104,n,n,n
